According to ChEMBL document CHEMBL1129958, “Synthesis and antiviral activity of certain 5'-modified analogs of 2,5,6-trichloro-1-(beta-D-ribofuranosyl)benzimidazole” (J Med Chem, 1997):

Experiments:
Human betaherpesvirus 5 [1] = test: In vitro antiviral activity against HCMV (Towne strain) in HFF (human fibroblast) cells.; type: functional, organism-based; settings: Human betaherpesvirus 5, HFF
Outline: (§1)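 HFF monolayers in 24-well dishes infected with about 100 PFU HCMV/cm2 of cell sheet. After adsorption, compound in growth medium added to duplicate wells at four to eight concentrations. Incubated 7 days at 37 °C, fixed and stained with crystal violet, microscopic plaques counted. Percent plaque reduction against no-drug wells regressed on log concentration to give IC50.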

HFF = test: Visual cytotoxicity was scored on Human foreskin fibroblasts (HFF cells) at the time of plaque enumeration.; type: functional, cell-based
Outline: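 Stationary HFF cells from the plaque assays, not affected by virus, inspected microscopically for cytotoxicity at the time of plaque counting.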

Human alphaherpesvirus 1 [2] = test: In vitro antiviral activity against HSV-1 virus in BSC-1 (monkey kidney) cells.; type: functional, organism-based; settings: Human alphaherpesvirus 1, BSC-1
Outline: (§2)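 BSC-1 cells, 10 000/well in MEM(E) with 10% calf serum, incubated overnight at 37 °C. Drug added in quadruplicate together with HSV-1 KOS at 100 PFU/well and incubated 3 days. Read-out by ELISA with HRP-conjugated rabbit anti-HSV-1 and TMB substrate, absorbance at 450 and 570 nm. Percent absorbance reduction against virus-only wells regressed on log concentration for IC50.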

L1210 [3] = test: Effect of initial screen concentration of 100 uM on the growth of L1210 Murine Leukemia cells; type: functional, Mus musculus
Outline: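 L1210 mouse leukemia cells in RPMI 1640 with 10% heat-inactivated horse serum, 2000 cells/well. Compound added the next day and incubated 3 days. Growth read by MTS tetrazolium reduction optical density as percent of control. Screen at 100 µM, or the solubility limit; value is the mean of two or three experiments.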

KB = test: In vitro inhibition of KB (human carcinoma) cell growth.; type: functional, cell-based
Outline: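 KB cells, 3000–5000/well, incubated overnight at 37 °C. Compound added in quadruplicate at six to eight concentrations for 48 h (about two population doublings). Cells fixed in 95% ethanol, stained with 0.1% crystal violet, dye eluted with acidified ethanol and read at 570 nm. IC50 from regression against log concentration.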

L1210 [4] = test: concentration required to decrease the cell density in the treated cultures to one-half of the control was measured on L1210 murine Leukemia cells (in vitro); c=No significant growth inhibition observed atthe initial screen concentration; type: functional, cell-based, Mus musculus
L1210 [5] = test: Effect of initial screen concentration of 10 uM on the growth of L1210 Murine Leukemia cells
Human betaherpesvirus 5 [6] = test: In vitro reduction in yield of Towne strain of HCMV in HFF (human fibroblast) cells.; type: functional; settings: Human betaherpesvirus 5, HFF
Outline: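 HFF in 96-well plates infected with HCMV Towne at MOI 0.5-1 PFU/cell. After adsorption, compound given in duplicate, serially diluted 1:3 from 100 to 0.14 µM. After 7 days at 37 °C, one freeze-thaw cycle, then progeny titred by 1:3 serial dilution on fresh HFF monolayers with plaque counts. IC90 taken from regression of percent inhibition against log concentration.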

L1210 [7] = test: concentration required to decrease the cell density in the treated cultures to one-half of the control was measured on L1210 murine Leukemia cells (in vitro); type: functional, cell-based; settings: Mus musculus
Outline: (§3)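 L1210 cells, 2000/well, given compound the day after plating and incubated 3 days; cell density read by MTS reduction. Concentration–response in two independent experiments. IC50 is the concentration that halves cell density relative to control, averaged over the two experiments.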

L1210 [8] = test: Effect of initial screen concentration of 1 uM on the growth of L1210 Murine Leukemia cells
Human alphaherpesvirus 1 [9] = test: Antiviral activity was determined against Herpes simplex virus-1 by ELISA test (IC50 not reached at the noted concentration tested); type: functional, organism-based; outline: as §2
L1210 [10] = test: concentration required to decrease the cell density in the treated cultures to one-half of the control was measured on L1210 murine Leukemia cells (in vitro) (The highest concentration tested); type: functional, cell-based; settings: Mus musculus; outline: as §3
Human betaherpesvirus 5 [11] = test: Antiviral activity was determined against Towne strain of HCMV by Plaque and yield reduction test (Averaged results from duplicate or triplicate experiments); type: functional
Human betaherpesvirus 5 [12] = test: Antiviral activity was determined against AD169 strain of HCMV by Plaque and yield reduction test; type: functional, organism-based; outline: as §1
Human betaherpesvirus 5 [13] = test: Antiviral activity was determined against Towne strain of HCMV by Plaque and yield reduction test; type: functional

Compound	IC50 (Human betaherpesvirus 5 [1])	IC50 (HFF)	IC50 (Human alphaherpesvirus 1 [2])	Control (L1210 [3])	IC50 (KB)	IC50 (L1210 [4])	Control (L1210 [5])	IC90 (Human betaherpesvirus 5 [6])	IC50 (L1210 [7])	Control (L1210 [8])	IC50 (Human alphaherpesvirus 1 [9])	IC50 (L1210 [10])	IC90 (Human betaherpesvirus 5 [11])	IC50 (Human betaherpesvirus 5 [12])	IC90 (Human betaherpesvirus 5 [13])
CSCC1OC(n2c(Cl)nc3cc(Cl)c(Cl)cc32)C(OC(C)=O)C1OC(C)=O (centres undefined)	4.8 µM	32 µM	> 100 µM	–	–	–	–	–	–	–	–	–	–	–	–
CC(=O)OC1C(CBr)OC(n2c(Cl)nc3cc(Cl)c(Cl)cc32)C1OC(C)=O (centres undefined)	2.7 µM	32 µM	> 100 µM	94%	60 µM	No significant growth	–	–	–	–	–	–	–	–	–
CC(=O)OC1C(CN=[N+]=[N-])OC(n2c(Cl)nc3cc(Cl)c(Cl)cc32)C1OC(C)=O (centres undefined)	1.5 µM	32 µM	> 100 µM	–	70 µM	No significant growth	110%	–	–	–	–	–	–	–	–
Nc1nc2c(ncn2COC(CO)CO)c(=O)[nH]1 [GANCICLOVIR]	7.4 µM	> 100 µM	3.5 µM	–	> 100 µM	–	–	1.6 µM	–	–	–	–	–	–	–
CCCCOC[C@H]1OC(n2c(Cl)nc3cc(Cl)c(Cl)cc32)[C@H](O)[C@@H]1O (some centres undefined)	14.2 µM	32 µM	> 100 µM	64%	60 µM	–	–	–	> 100 µM	–	–	–	–	–	–
COC[C@H]1O[C@@H](n2c(Cl)nc3cc(Cl)c(Cl)cc32)[C@H](OC(C)=O)[C@@H]1OC(C)=O	2.8 µM	26 µM	–	–	80 µM	No significant growth	–	–	–	95%	> 100 µM	–	–	–	–
CC(=O)OC1C(CCl)OC(n2c(Cl)nc3cc(Cl)c(Cl)cc32)C1OC(C)=O (centres undefined)	1.4 µM	32 µM	> 100 µM	–	90 µM	No significant growth	96%	0.31 µM	–	–	–	–	–	–	–
CCOC[C@H]1O[C@@H](n2c(Cl)nc3cc(Cl)c(Cl)cc32)[C@H](OC(C)=O)[C@@H]1OC(C)=O	4.3 µM	33 µM	> 100 µM	–	60 µM	–	83%	–	–	–	–	> 10 µM	–	–	–
CCCCOC[C@H]1O[C@@H](n2c(Cl)nc3cc(Cl)c(Cl)cc32)[C@H](OC(C)=O)[C@@H]1OC(C)=O	21 µM	66 µM	> 100 µM	–	> 100 µM	No significant growth	92%	–	–	–	–	–	–	–	–
CSC[C@H]1OC(n2c(Cl)nc3cc(Cl)c(Cl)cc32)[C@H](O)[C@@H]1O (some centres undefined)	4.5 µM	32 µM	> 100 µM	73%	> 100 µM	–	–	–	> 100 µM	–	–	–	–	–	–
O[C@@H]1[C@@H](CCl)OC(n2c(Cl)nc3cc(Cl)c(Cl)cc32)[C@@H]1O (some centres undefined)	1 µM	32 µM	> 100 µM	73%	90 µM	–	–	–	> 100 µM	–	–	–	0.52 µM	–	–
O[C@@H]1[C@@H](CI)OC(n2c(Cl)nc3cc(Cl)c(Cl)cc32)[C@@H]1O (some centres undefined)	3.2 µM	32 µM	> 100 µM	–	–	–	–	–	–	–	–	–	–	2.9 µM	–
CCOC[C@H]1OC(n2c(Cl)nc3cc(Cl)c(Cl)cc32)[C@H](O)[C@@H]1O (some centres undefined)	4.6 µM	26 µM	> 100 µM	9%	80 µM	–	–	–	59 µM	–	–	–	–	–	–
O[C@@H]1[C@@H](CF)OC(n2c(Cl)nc3cc(Cl)c(Cl)cc32)[C@@H]1O (some centres undefined)	0.5 µM	32 µM	> 100 µM	81%	> 100 µM	–	–	0.22 µM	> 100 µM	–	–	–	–	–	–
O[C@@H]1[C@@H](CBr)OC(n2c(Cl)nc3cc(Cl)c(Cl)cc32)[C@@H]1O (some centres undefined)	1.5 µM	32 µM	> 100 µM	54%	90 µM	–	–	0.5 µM	100 µM	–	–	–	–	–	–
OC[C@H]1O[C@@H](n2c(Cl)nc3cc(Cl)c(Cl)cc32)[C@H](O)[C@@H]1O	2.8 µM	–	102 µM	76%	–	–	–	1.3 µM	> 100 µM	–	–	–	–	–	–
COC[C@H]1OC(n2c(Cl)nc3cc(Cl)c(Cl)cc32)[C@H](O)[C@@H]1O (some centres undefined)	3 µM	32 µM	> 100 µM	4%	90 µM	–	–	2 µM	60 µM	–	–	–	–	–	–
[N-]=[N+]=NC[C@H]1OC(n2c(Cl)nc3cc(Cl)c(Cl)cc32)[C@H](O)[C@@H]1O (some centres undefined)	1.5 µM	32 µM	> 100 µM	29%	70 µM	–	–	–	80 µM	–	–	–	–	–	0.6 µM
CC1(C)OC2C(CCl)OC(n3c(Cl)nc4cc(Cl)c(Cl)cc43)C2O1 (centres undefined)	14 µM	32 µM	> 100 µM	–	100 µM	–	–	–	–	–	–	–	–	–	–
CC(=O)OC1C(CF)OC(n2c(Cl)nc3cc(Cl)c(Cl)cc32)C1OC(C)=O (centres undefined)	0.6 µM	32 µM	> 100 µM	–	100 µM	No significant growth	122%	0.19 µM	–	–	–	–	–	–	–
CC1(C)OC2C(CN=[N+]=[N-])OC(n3c(Cl)nc4cc(Cl)c(Cl)cc43)C2O1 (centres undefined)	11 µM	32 µM	–	–	–	–	–	–	–	–	–	–	–	–	–
CC(=O)OC1C(CI)OC(n2c(Cl)nc3cc(Cl)c(Cl)cc32)C1OC(C)=O (centres undefined)	2.7 µM	32 µM	> 100 µM	–	60 µM	–	–	–	–	–	–	–	–	–	–
